As usually defined, the IC50 is the point on the concentration scale where inhibition reaches its midpoint. What is called MIC is the lowest concentration found to suppress growth. Broadly, the inhibition is the share of the control response that was lost under treatment. A high value points to a strong effect.

In ChEMBL document CHEMBL2016480, “Structure-based ligand design of novel bacterial RNA polymerase inhibitors” (ACS Med Chem Lett, 2011) one finds IC50, MIC and inhibition data, which are given here for three compounds.

Experiment [1] in a line: Inhibition of DNA dependent RNA polymerase.
The subject of experiment [2] is Escherichia coli. The experiment can be described thus: Antibacterial activity against kanamycin-resistant,acrAB::Tn903 deficient Escherichia coli SM1411 expressing lacI3, lacZ118, proB, trp, nalA, rpsL. In kind it is functional.
The test system of experiment [3] is Escherichia coli. Put plainly: Antibacterial activity against Escherichia coli 1411 expressing lacI3, lacZ118, proB, trp, nalA, rpsL. It is filed as functional. Put shortly:
(§1)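 MICs by standard susceptibility testing per British Society for Antimicrobial Chemotherapy guidelines, run in triplicate. For the PMBN lines, tests were repeated with polymyxin B nonapeptide added as an outer-membrane permeabilizer.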

Experiment [4] relates to Escherichia coli. The experiment can be described thus: Antibacterial activity against Escherichia coli 1411 expressing lacI3, lacZ118, proB, trp, nalA, rpsL in the presence of polymyxin B nonapeptide. It is filed as functional. A digest of the protocol:
as §1

Experiment [5] relates to Escherichia coli. Put plainly: Antibacterial activity against kanamycin-resistant,acrAB::Tn903 deficient Escherichia coli SM1411 expressing lacI3, lacZ118, proB, trp, nalA, rpsL in the presence of polymyxin B nonapeptide. It is filed as functional.
Experiment [6] deals with Staphylococcus aureus. The experiment can be described thus: Antibacterial activity against Staphylococcus aureus SH1000 expressing rsbU gene. In kind it is functional. A digest of the protocol: as §1
Experiment [7] has as its system Staphylococcus aureus. Put plainly: Antibacterial activity against Staphylococcus aureus SH1000 expressing rsbU gene in the presence of polymyxin B nonapeptide. In kind it is functional. A digest of the protocol:
as §1

The subject of experiment [8] is Staphylococcus aureus. The experiment can be described thus: Antibacterial activity against Staphylococcus aureus. In kind it is functional.
The subject of experiment [9] is Bacillus subtilis. Put plainly: Antibacterial activity against Bacillus subtilis 1S34 in the presence of polymyxin B nonapeptide. It is filed as functional. Put shortly:
as §1

Experiment [10] relates to Bacillus subtilis. The experiment can be described thus: Antibacterial activity against Bacillus subtilis 1S34. It is filed as functional. A digest of the protocol: as §1
Experiment [11] can be described thus: Inhibition of Escherichia coli DNA dependent RNA polymerase assessed as inhibition of [14C]UTP incorporation after 15 mins by liquid scintillation counting.
A short description of experiment [12]: Inhibition of Escherichia coli DNA dependent RNA polymerase after 2 hrs by SYBR Green-based spectrophotometric analysis. A digest of the protocol: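 In vitro transcription assay with E. coli RNA polymerase on a Kool NC-45 RNAP template. Activity was reported as IC50 or as percentage inhibition at 100 μM compound.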
In experiment [13] the test system is Saccharomyces cerevisiae. Put plainly: Inhibition of yeast RNA polymerase 2 at 100 uM. Put shortly: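 Selectivity assay against yeast RNA polymerase II. Activity was reported as percentage inhibition at 100 μM compound.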
A short description of experiment [14]: Inhibition of malate dehydrogenase at 100 uM. Put shortly:
(§2)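 Counter-screens for promiscuous inhibition using malate dehydrogenase and chymotrypsin enzyme assays. Activity was reported as percentage inhibition at 100 μM compound.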

Experiment [15] is described as follows: Inhibition of chymotrypsin at 100 uM. Put shortly:
as §2

SMILES strings stand for the structures. In brackets after ≈: the same amount, converted by molar mass.

`CCCC/C(C)=C/C=C(\C)C(=O)c1c(O)cc(CCC/C=C/NC(=O)OC)oc1=O` [DESMETHYL MYXOPYRONIN B] registered an IC50 in experiment [1] of 0.34 µM. Also, the MIC in experiment [2], in experiment [3], in experiment [4], in experiment [5], in [6] and in experiment [7] was more than 256 µg/mL throughout. Besides, the minimal inhibitory concentration (MIC) in experiment [8] was 4 µg/mL (≈ 9.58 µM); in experiment [9], more than 256 µg/mL; in experiment [10], more than 256 µg/mL.
With `CCCC/C(C)=C/C=C(\C)C(=O)c1c(O)cc([C@H](C)CC/C=C/NC(=O)OC)oc1=O` [MYXOPYRONIN B], the MIC in experiment [2], in [3], in experiment [4], in experiment [5], in experiment [6] and in experiment [7] was more than 256 µg/mL in each case. Moreover, the values for the MIC in [8], in experiment [9] and in experiment [10] were 1 µg/mL (≈ 2.32 µM), more than 256 µg/mL and more than 256 µg/mL, respectively. For the same compound, the IC50 in experiment [11] was 0.92 µM; in experiment [12], 46.5 µM.
For the compound `NC(=O)c1ccc(C(=O)Nc2ccc(-n3cncn3)nc2)cc1`, the inhibition in experiment [13] is 5.2%; in [14] it was 0%; in [15], 1.5%. Further, the MIC in experiment [2], in experiment [3], in experiment [4], in experiment [5], in experiment [6] and in experiment [7] was more than 256 µg/mL throughout. For the same compound, the MIC in experiment [9] and in experiment [10] was more than 256 µg/mL in each case. In experiment [12], this compound displayed an IC50 of 9.9 µM.
